Measured values reported in ChEMBL document CHEMBL1800014, “Novel lipophilic acetohydroxamic acid derivatives based on conformationally constrained spiro carbocyclic 2,6-diketopiperazine scaffolds with potent trypanocidal activity” (J Med Chem, 2011).
pIC50: −log10 of the molar value. Calls of active or inactive are those of the source. The calls are words filed in the database; no cut-off is given here.

Legend:
Trypanosoma brucei [1] = assay: Antitrypanosomal activity against Trypanosoma brucei 427 bloodstream forms assessed as inhibition of parasite growth incubated for 48 hrs by hemocytometry; assay type: functional, organism-based
Trypanosoma brucei [2] = assay: Antitrypanosomal activity against Trypanosoma brucei relative to amantadine; assay type: functional
Trypanosoma brucei [3] = assay: Antitrypanosomal activity against Trypanosoma brucei relative to rimantadine; assay type: functional
Trypanosoma brucei [4] = assay: Antitrypanosomal activity against Trypanosoma brucei bloodstream forms assessed as inhibition parasite growth at 5 ug/ml; assay type: functional
[5] = Selectivity index, ratio of IC50 for rat L6 cells to IC50 for Trypanosoma brucei bloodstream forms; assay type: toxicity, cell-based; conditions: read-out: Ratio IC50
L6 = assay: Cytotoxicity against rat L6 cells after 6 days using alamar blue staining based fluorescence assay; assay type: cell-based; conditions: L6, 144 h
Summary of the method: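 Rat skeletal muscle L6 cells seeded at 1 × 10⁴ ml⁻¹ in medium containing graded compound concentrations and held 6 days at 37 °C. Alamar Blue then added, with fluorescence read after a further 8 h.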

Trypanosoma cruzi = assay: Antitrypanosomal activity against Trypanosoma cruzi CL Brener clone epimastigotes assessed as inhibition of parasite growth incubated for 5 days by hemocytometry; conditions: 120 h
Trypanosoma brucei [6] = assay: Antitrypanosomal activity against Trypanosoma brucei bloodstream form assessed as inhibition parasite growth

With `C[C@@H]1NC2(C(=O)N(CC(=O)NO)C1=O)C1CC3CC(C1)CC2C3` (stereo partly specified) [listing 1 of 2 here] the pIC50 (Trypanosoma brucei [1]) was 6.87 and the IC90 (Trypanosoma brucei [1]) was 276 nM.

Compound `C[C@@H]1NC2(CCCCCCC2)C(=O)N(CC(=O)NO)C1=O` [listing 1 of 2 here] has a pIC50 (Trypanosoma brucei [1]) of 6.87 and an IC90 (Trypanosoma brucei [1]) of 259 nM.

With `O=C(CN1C(=O)[C@@H](Cc2ccccc2)NC2(C1=O)C1CC3CC(C1)CC2C3)NO` (stereo partly specified) [listing 1 of 2 here] the IC90 (Trypanosoma brucei [1]) was 14 nM.

For `O=C1ON=C2C3CC4CC(C3)CC12C4`, the “Ratio IC50” value (Trypanosoma brucei [2]) was 45 and the “Ratio IC50” value (Trypanosoma brucei [3]) was 3.

Work on `O=C(CN1C(=O)CNC2(CCCCCCC2)C1=O)NO` [listing 1 of 2 here] yielded a pIC50 (Trypanosoma brucei [1]; Trypanosoma brucei, 427, 48 h) of 6.52 and an IC90 (Trypanosoma brucei [1]; Trypanosoma brucei, 427, 48 h) of 635 nM.

`O=C(CN1C(=O)CNC2(CCCCCCC2)C1=O)NO` [listing 2 of 2 here] showed a pIC50 (Trypanosoma brucei [1]) of 6.58 and an IC90 (Trypanosoma brucei [1]) of 495 nM.

With `O=C(CN1C(=O)CNC2(CCCCCC2)C1=O)NO` [listing 1 of 2 here] the pIC50 (Trypanosoma brucei [1]) was 5.94 and the IC90 (Trypanosoma brucei [1]) was 1710 nM.

`CN1CC(=O)N(CC(=O)NO)C(=O)C12CCCCCCC2` [listing 1 of 2 here] showed a pIC50 (Trypanosoma brucei [1]; Trypanosoma brucei, 427, 48 h) of 6.80 and an IC90 (Trypanosoma brucei [1]; Trypanosoma brucei, 427, 48 h) of 300 nM.

Work on `CN1CC(=O)NC(=O)C12C1CC3CC(C1)CC2C3` (stereo unspecified) yielded an inhibition of growth at 5 µg/mL (Trypanosoma brucei [4]; read-out: GI) of 40%.

In the case of `CN1CC(=O)N(CC(=O)NO)C(=O)C12CCCCCCC2` [listing 2 of 2 here], the pIC50 (Trypanosoma brucei [1]) was 6.79 and the IC90 (Trypanosoma brucei [1]) was 327 nM.

Compound `O=C(CN1C(=O)[C@H](Cc2ccccc2)NC2(CCCCCCC2)C1=O)NO` [listing 1 of 2 here] has a pIC50 (Trypanosoma brucei [1]) of 7.60 and an IC90 (Trypanosoma brucei [1]) of 35 nM.

In the case of `O=C(CN1C(=O)C(Cc2ccccc2)NC2(C1=O)C1CC3CC(C1)CC2C3)NO` (racemic; form 2), the pIC50 (Trypanosoma brucei [1]) was 7.74 and the IC90 (Trypanosoma brucei [1]) was 24 nM.

Work on `O=C(CN1C(=O)[C@H](Cc2ccccc2)NC2(CCCCCCC2)C1=O)NO` [listing 2 of 2 here] yielded a pIC50 (Trypanosoma brucei [1]; Trypanosoma brucei, 427, 48 h) of 7.54, an IC90 (Trypanosoma brucei [1]; Trypanosoma brucei, 427, 48 h) of 39 nM and a selectivity ratio [5] of 3200. For the same compound, the pIC50 (L6) was 4.03.

`CN1CC(=O)N(CC(=O)NO)C(=O)C12C1CC3CC(C1)CC2C3` (stereo unspecified) [listing 1 of 2 here] gave a pIC50 (Trypanosoma brucei [1]; Trypanosoma brucei, 427, 48 h) of 6.71, an IC90 (Trypanosoma brucei [1]; Trypanosoma brucei, 427, 48 h) of 328 nM and a selectivity ratio [5] of 210. It also gave a pIC50 (Trypanosoma cruzi) of 5.44, an IC90 (Trypanosoma cruzi) of 5990 nM and a pIC50 (L6) of 4.39.

For `O=C(CN1C(=O)[C@H](Cc2ccccc2)NC2(C1=O)C1CC3CC(C1)CC2C3)NO` (stereo partly specified) [listing 1 of 2 here], the pIC50 (Trypanosoma brucei [1]) was 7.38 and the IC90 (Trypanosoma brucei [1]) was 80 nM.

In the case of `O=C(CN1C(=O)CNC2(CCCCCC2)C1=O)NO` [listing 2 of 2 here], the pIC50 (Trypanosoma brucei [1]; Trypanosoma brucei, 427, 48 h) was 5.73 and the IC90 (Trypanosoma brucei [1]; Trypanosoma brucei, 427, 48 h) was 2530 nM.

Compound `O=C(CN1C(=O)C(Cc2ccccc2)NC2(C1=O)C1CC3CC(C1)CC2C3)NO` (racemic; form 1) has a pIC50 (Trypanosoma brucei [6]) of 6.55, a pIC50 (Trypanosoma brucei [1]; Trypanosoma brucei, 427, 48 h) of 7.77 and an IC90 (Trypanosoma brucei [1]; Trypanosoma brucei, 427, 48 h) of 26 nM. The selectivity ratio [5] was 1400 and the pIC50 (L6) was 4.63.

`CN1CC(=O)N(CC(=O)NO)C(=O)C12CCCCCC2` [listing 1 of 2 here] showed a pIC50 (Trypanosoma brucei [1]; Trypanosoma brucei, 427, 48 h) of 6.55 and an IC90 (Trypanosoma brucei [1]; Trypanosoma brucei, 427, 48 h) of 673 nM.

`C[C@@H]1NC2(C(=O)N(CC(=O)NO)C1=O)C1CC3CC(C1)CC2C3` (stereo partly specified) [listing 2 of 2 here] showed a pIC50 (Trypanosoma brucei [1]) of 6.39 and an IC90 (Trypanosoma brucei [1]) of 909 nM.

Work on `O=C(CN1C(=O)CNC2(C1=O)C1CC3CC(C1)CC2C3)NO` (stereo unspecified) [listing 1 of 2 here] yielded a pIC50 (Trypanosoma brucei [1]; Trypanosoma brucei, 427, 48 h) of 7.05, an IC90 (Trypanosoma brucei [1]; Trypanosoma brucei, 427, 48 h) of 155 nM and a selectivity ratio [5] of over 3600. The pIC50 (Trypanosoma cruzi) was 5.26, the IC90 (Trypanosoma cruzi) was 11100 nM and the pIC50 (L6) was under 3.49.

In the case of `O=C1CNC2(C(=O)N1)C1CC3CC(C1)CC2C3` (stereo unspecified), the “growth inhibition (GI)” value (Trypanosoma brucei [4]) was “inactive”.

For `O=C(CN1C(=O)CNC2(C1=O)C1CC3CC(C1)CC2C3)NO` (stereo unspecified) [listing 2 of 2 here], the pIC50 (Trypanosoma brucei [1]) was 7.10 and the IC90 (Trypanosoma brucei [1]) was 148 nM.

In the case of `CN1CC(=O)N(CC(=O)NO)C(=O)C12CCCCCC2` [listing 2 of 2 here], the pIC50 (Trypanosoma brucei [1]) was 6.51 and the IC90 (Trypanosoma brucei [1]) was 717 nM.

Compound `O=C(CN1C(=O)[C@@H](Cc2ccccc2)NC2(C1=O)C1CC3CC(C1)CC2C3)NO` (stereo partly specified) [listing 2 of 2 here] has a pIC50 (Trypanosoma brucei [6]) of 6.97, a pIC50 (Trypanosoma brucei [1]; Trypanosoma brucei, 427, 48 h) of 8.04 and a selectivity ratio [5] of 1300. It also gave a pIC50 (L6) of 4.94.

In the case of `CN1CC(=O)N(CC(=O)NO)C(=O)C12C1CC3CC(C1)CC2C3` (stereo unspecified) [listing 2 of 2 here], the pIC50 (Trypanosoma brucei [1]) was 6.47 and the IC90 (Trypanosoma brucei [1]) was 622 nM.

`O=C(CN1C(=O)[C@H](Cc2ccccc2)NC2(C1=O)C1CC3CC(C1)CC2C3)NO` (stereo partly specified) [listing 2 of 2 here] gave a pIC50 (Trypanosoma brucei [6]) of 6.48, a pIC50 (Trypanosoma brucei [1]) of 8.17 and an IC90 (Trypanosoma brucei [1]) of 11.5 nM. It also gave a selectivity ratio [5] of 1500, a pIC50 (Trypanosoma cruzi) of 6.68 and an IC90 (Trypanosoma cruzi) of 360 nM. For the same compound, the pIC50 (L6) was 4.98.

In the case of `C[C@@H]1NC2(CCCCCCC2)C(=O)N(CC(=O)NO)C1=O` [listing 2 of 2 here], the pIC50 (Trypanosoma brucei [1]; Trypanosoma brucei, 427, 48 h) was 6.90 and the IC90 (Trypanosoma brucei [1]; Trypanosoma brucei, 427, 48 h) was 270 nM.
